Source: PubChem BioAssay
DDE Tn6 FP inh: inhibitors of Tn6 peptide binding to human fibrin DD(E); Fibrin DD(E) TRITC-Tn6 fluorescence polarization displacement; 370,000 tested, 0.21% active; AID 720509; P02675; inhibition, % at 8.3 µM;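 active = inhibition above a per-campaign cutoff: mean of compounds within control limits plus 3 SD, cut at about 15% in these data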;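 note: 0% = median of all compound wells on the plate and 100% = blocking peptide control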
Target sequence (P02675 whole entry, looked up): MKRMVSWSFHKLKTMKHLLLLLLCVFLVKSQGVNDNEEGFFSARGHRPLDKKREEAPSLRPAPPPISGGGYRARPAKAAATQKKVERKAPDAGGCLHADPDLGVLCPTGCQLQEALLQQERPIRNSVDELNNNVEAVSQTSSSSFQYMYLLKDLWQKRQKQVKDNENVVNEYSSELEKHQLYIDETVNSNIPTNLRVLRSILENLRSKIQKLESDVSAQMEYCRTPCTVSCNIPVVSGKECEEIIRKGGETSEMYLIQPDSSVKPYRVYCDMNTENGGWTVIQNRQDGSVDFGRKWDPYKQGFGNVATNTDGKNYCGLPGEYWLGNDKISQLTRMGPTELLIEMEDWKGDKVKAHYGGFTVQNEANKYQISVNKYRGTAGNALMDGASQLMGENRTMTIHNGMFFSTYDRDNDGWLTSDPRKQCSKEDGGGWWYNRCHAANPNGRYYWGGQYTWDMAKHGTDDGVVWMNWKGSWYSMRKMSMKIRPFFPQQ
DDE Tn7 FP inh: inhibitors of Tn7 peptide binding to human fibrin DD(E); FP displacement of FITC-Tn7 peptide from fibrin DD(E); 0% = median of compound wells per plate; inhibition, % at 8.3 µM; 370,000 tested, 0.13% active;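 active = inhibition above the mean of compounds falling within the control limits plus 3 SD of them, cut at about 14% in these data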;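 note: 0% = plate median of compound wells and 100% = 10 µM Aha-Tn7 peptide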
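assay system = human clot-derived fibrin DD(E) complex | quantity = Fibrin-DD(E) at 2 µM final | timing = 10 min preincubation, 3 h with tracer, room temperature | signal = fluorescence polarization | measure = percent inhibition | benchmarks = high control wells with 10 µM unlabelled Aha-Tn7 peptide (full inhibition) | replicates = singlicate testing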
ASAP1 inh: ASAP1 ArfGAP inhibition; Q9ULH1; ASAP1-stimulated ARF1 GTP hydrolysis, GDP FP detection; inhibition, % at 16.5 µM; 360,000 tested, 0.19% active; AID 624377; in the data active = inhibition above about 25%;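 note: 0% = vehicle with enzyme and substrate and 100% = no enzyme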
ARFGAP1 inhibitor: rat ARFGAP1 inhibition; Q62848; Arfgap1-stimulated ARF1 GTP hydrolysis, GDP FP detection; inhibition, % at 16.5 µM; 360,000 tested, 0.26% active;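 active = inhibition above a per-plate limit, mean inhibition of low control wells plus 3 SD, cut at about 25% in these data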;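 note: 0% = DMSO wells with enzyme and 100% = wells lacking Arfgap1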
Target sequence (Q62848 1-136 limits assumed): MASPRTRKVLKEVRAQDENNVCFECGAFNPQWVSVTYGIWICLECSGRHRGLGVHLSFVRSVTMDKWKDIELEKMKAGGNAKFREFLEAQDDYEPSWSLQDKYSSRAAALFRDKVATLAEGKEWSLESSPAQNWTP
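system = rat Arfgap1 catalytic domain, aa 1-136 | technique = FP, GDP Alexa 633 tracer displaced from anti-GDP antibody, 620/688 nm | compound = one concentration, 16.5 µM, DMSO 1.26% | medium = HEPES-based buffer, pH 7.5 | timing = compound-enzyme preincubation 20 min, reaction 120 min, detection 60 min, 25 °C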
DDE Tn7 confirm: DD(E)-Tn7 binding inhibition, FP confirmation; FP displacement of TRITC-Tn7 peptide from DD(E); 0% set at plate's compound-well median; 460 tested, 5% active; shares compounds with DDE Tn7 FP inh; inhibition, % at 8.3 µM; AID 720628;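 active = inhibition above the campaign cutoff, the mean of compounds within control limits plus 3 SD, cut at about 14% in these data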;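 note: 100% = median FP of high control wells holding Aha-Tn7 inhibitor peptide; displacers lower polarization since freed probe rises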
DDE Tn7 FP ctr: DD(E)-Tn7 binding inhibition, counter-screen; shares compounds with DDE Tn7 FP inh; fibrin DD(E), TRITC-Tn7 probe displacement, fluorescence polarization; inhibition, % at 8.3 µM; 460 tested, 3% active; AID 720633;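 active = inhibition above the cutoff, the mean of compounds lying between the control bounds plus 3 SD of those compounds, cut at about 17% in these data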;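 note: 0% = median of compound sample wells and 100% = excess unlabeled Aha-Tn7 peptide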
Active calls of the source: *; nt = no result shown. In the library only some 0.74% were active in any assay of this set; here they are far more common.

SMILES | DDE Tn6 FP inh | DDE Tn7 FP inh | ASAP1 inh | ARFGAP1 inhibitor | DDE Tn7 confirm | DDE Tn7 FP ctr
COC(=O)c1cc(-c2cccs2)c(=O)n2c1CCC2 | 1 | 1 | nt | nt | nt | nt
COc1ccc(NC(=O)Nc2nnc(-c3ccccc3F)s2)cc1 | -1 | 3 | -1 | 12 | nt | nt
CC(=O)c1ccccc1NC(=O)CCCNC(=O)c1ccc(Cl)cc1 | 9 | 15* | -13 | 5 | 10 | 3
COc1ccc(C(=O)C2(C(=O)Nc3cc(C)cc(C)c3)CC(c3ccccc3C(F)(F)F)=NO2)cc1 (stereo unspecified) | 3 | 11 | nt | nt | nt | nt
Cc1ccc(/C=N/N2C(=O)C3C(C2=O)C2C=CC3C23CC3)o1 (stereo unspecified) | -2 | 14* | 4 | 18 | 4 | 4
O=C(O)c1ccccc1C1=Nc2ccc(O)cc2Oc2cc(O)ccc21 | 9 | 35* | -3 | -12 | 5 | -6
Cc1ccsc1C(=O)OCC(=O)NC1CC1 | -8 | 6 | 5 | -9 | nt | nt
Cc1ccc(S(=O)(=O)N2CCC(c3nc4ccccc4o3)CC2)s1 | -5 | -8 | nt | nt | nt | nt
COc1ccc(CCNC(=O)CC2SC(=NCc3ccccc3)NC2=O)cc1 (stereo unspecified) | 1 | 15* | 3 | -1 | -2 | -6
NC(=O)CC(NC(=O)Cc1ccc(Cl)cc1)c1ccc(NC2CCCC2)c([N+](=O)[O-])c1 (stereo unspecified) | -4 | 14* | -12 | -1 | 7 | 5
Cc1ccc2nc(-c3ccccc3)c(Cc3ccccc3C(F)(F)F)n2c1 | 6 | 16* | -4 | 1 | 1 | -2
COc1ccc(-c2ccc(C(=O)NC3CCCCC3)c3occc23)c(C)c1 | 4 | 16* | 0 | -14 | 10 | 6
C=CC[C@@H](CC(=O)N(CCO)Cc1ccccc1)C(=O)N[C@H](COC(=O)[C@@H](CC=C)Cc1ccc(F)cc1)Cc1ccccc1 | 3 | 16* | -10 | -7 | -1 | -4
CCCS(=O)(=O)n1nc(-c2ccc(C)cc2)cc1N | 5 | 14* | -3 | -11 | -1 | -2
FC(F)(F)c1ccccc1NC(=S)OCCN1CCCC12CCC(c1ccccc1)CC2 (stereo unspecified) | 3 | -1 | nt | nt | nt | nt
COc1cccc(/C=N\NC(=O)c2ccc(Cn3cc(Br)c([N+](=O)[O-])n3)o2)c1O | -13 | 14* | 12 | 18 | -2 | -10
O=C(Nc1ccccc1N1CCCCC1)c1cccc(Cl)c1 | 0 | 14* | -10 | -2 | -2 | -8
Cc1cccc(CNC(=S)OC2CCC23CCC(c2ccccc2)CC3)c1 (stereo unspecified) | 1 | 1 | nt | nt | nt | nt
COc1ccc(C(=O)C2CCN(c3ncnc4sccc34)CC2)cc1 | 3 | 3 | nt | nt | nt | nt
CC1(C)Cc2c(cnn2-c2ccccc2)C(NC(=O)CCCN2CCCCC2=O)C1 (stereo unspecified) | -1 | 16* | 3 | 3 | 1 | 0
COCCNC(=O)c1[nH]c(C(F)(F)F)nc1-c1ccccc1 | 2 | 15* | -6 | -16 | 8 | 2
O=S1(=O)c2ccc(Br)cc2OC[C@@H](c2ccccc2)N1Cc1cn(Cc2ccccc2)nn1 | 5 | -3 | nt | nt | nt | nt
O=C(CCc1nnc(Cc2ccc(-c3ccccc3)cc2)o1)N1CCCC1 | 7 | 16* | 12 | -11 | -6 | -9
CC(=O)Nc1ccccc1-c1ccc(C)o1 | 6 | -3 | -4 | 0 | nt | nt
O=C(NC(=O)c1ccc(C(F)(F)F)cc1)Nc1ccc(-c2cnco2)cc1 | 0 | 14* | 4 | 5 | -2 | -3
SMILES | DDE Tn6 FP inh | DDE Tn7 FP inh | ASAP1 inh | ARFGAP1 inhibitor | DDE Tn7 confirm | DDE Tn7 FP ctr
COC(=O)[C@]12C[C@H](CC(=O)NCC3CCCCC3)C(=O)N(Cc3ccco3)C1=C[C@H](COCc1ccccc1)O[C@@H]2C | 2 | -5 | nt | nt | nt | nt
COC(=O)C1CSC(C(=O)OC)N1C(=O)Nc1ccc(Cl)c(Cl)c1 (stereo unspecified) | 4 | 15* | -5 | -2 | 1 | -2
CC(C)c1ccc(C(=O)Nc2cc(Cl)ccc2C(=O)O)cc1 | 2 | -7 | nt | nt | nt | nt
CC1(C)CC2(CC(C)(C(=O)CSc3nc4ccccc4s3)OC2=O)C(=O)O1 (stereo unspecified) | -2 | 18* | 13 | -7 | 1 | -10
Cc1ccc2nc(-c3ccc(NC(=O)CSc4nnc(-c5cc(C)[nH]n5)n4N)cc3)sc2c1 | -11 | -3 | nt | nt | nt | nt
COC(=O)C1CSC(C(=O)OC)N1C(=O)Nc1ccc(Cl)cc1 (stereo unspecified) | 2 | 2 | 1 | -8 | nt | nt
CCCc1ccc(Oc2c(-c3ccc(O)c(C)c3O)n[nH]c2C)cc1 | 1 | 0 | -2 | 8 | nt | nt
Cn1cccc1C(=O)OCC(=O)NCc1ccc2c(c1)OCO2 | -3 | 21* | 13 | -9 | 4 | 3
Oc1ccc2[nH]cc(CCc3ccccc3)c2c1-c1ccccc1 | 0 | 0 | nt | nt | nt | nt
Cc1[nH]c2c(C)cccc2c(=O)c1CN1CCCCCC1 | 4 | 16* | -7 | -7 | 5 | 4
O=c1oc2c(O)cccc2cc1-c1nc2ccccc2[nH]1 | -4 | 36* | 4 | 14 | 21* | -4
CSCCCNC(=O)c1oc(=O)c2ccccc2c1-c1ccc(C)cc1 | 7 | 15* | nt | nt | -2 | -3
C[C@@H](N)P(=O)(O)C[C@H](Cc1ccccc1)C(=O)O | 7 | -6 | nt | nt | nt | nt
CCCCCC(=O)NC1CCCCN(Cc2ccc(Cl)cc2)C1=O (stereo unspecified) | -4 | 4 | nt | nt | nt | nt
Cc1ccc(C(=O)Nc2cccc(S(=O)(=O)N3CCCC3)c2)o1 | -1 | -1 | 0 | 1 | nt | nt
COc1ccc(C=NNC(=S)Nc2ccc(F)cc2)cc1OC | -3 | 6 | 1 | 12 | nt | nt
Cc1cccc(NC(=O)CCN2CCN(C)CC2)c1 | 8 | -1 | 6 | -5 | nt | nt
COc1ccc(N(CC(=O)NCc2ccc3c(c2)OCO3)S(=O)(=O)c2ccc(O)c(C(=O)O)c2)cc1 | 2 | 15* | 3 | 5 | -2 | -9
CC[C@@]12C(=O)N(c3ccc(OC)cc3)C(=O)N1[C@H](c1ccc(Cl)cc1)[C@@H]1C(=O)N(C3CCCCC3)C(=O)[C@@H]12 | 3 | 16* | -2 | -11 | 7 | -1
COc1ccc([C@@H]2C[C@@H](c3ccccc3)Oc3c(C)ccc(C(C)C)c32)cc1 | -4 | 14* | 0 | -6 | 10 | 7
O=[N+]([O-])c1ccc(CP(=O)(c2ccccc2)c2ccccc2)cc1 | 3 | 14* | -6 | -9 | 8 | 2
